{"source": "ChEMBL document CHEMBL4316599", "about": "“Synthesis, in vitro and in vivo biological evaluation of substituted 3-(5-imidazo[2,1-b]thiazolylmethylene)-2-indolinones as new potent anticancer agents” (Eur J Med Chem, 2019)", "key": {"A549": {"system": "A549", "assay": "Cell cycle arrest in human A549 cells assessed as reduction in accumulation of cells at S phase up to 600 nM after 24 hrs by propidium iodide staining-based flow cytometric analysis", "type": "functional", "in_short": "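Cells exposed to a range of concentrations for 24 h (HeLa at 5×10^5 cells), then fixed in ice-cold 70% ethanol. Lysis buffer with RNase A and 0.1% Triton X-100 was applied before PI staining. DNA content was read by flow cytometry and G1/S/G2/M fractions taken from DNA histograms. Mean ± SEM of two independent experiments.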"}, "K562": {"system": "K562", "assay": "Cell cycle arrest in human K562 cells assessed as mitotic index at IC50 by Giemsa staining-based assay (reference value: 3%)", "type": "functional"}}, "note": "The source made the active and inactive calls. The rule behind the calls is not given here."}
{"smiles": "O=C1Nc2c(ccc3ccccc23)C1=Cc1c(-c2ccncc2)nc2sccn12", "values": [{"measurement": "Activity", "setting": "A549", "value": "Active"}, {"measurement": "Activity", "setting": "K562", "value": 12, "unit": "%"}]}
